Experimental data from different studies.
Each line is one published result; the experiments were not run side by side.
Read-out: cell growth or viability

| Compound | cell line | method | concentration | time | measurement | value |
| --- | --- | --- | --- | --- | --- | --- |
| COc1ccc2/c(=N/c3ccccc3NC(=O)CN)cc(-c3ccc4c(c3)OCCO4)oc2c1 | MDA-MB-231 | CCK-8 | 1 µM | – | inhibition | 12.6% |
| COc1cc(C(=O)c2nc(-c3cccc4[nH]ccc34)c(C)[nH]2)cc(OC)c1OC | A-375 | MTS | – | 72 h | IC50 | 16.1 nM |
| O=C(Nc1ccc(Oc2nc3ccccc3n3cnnc23)cc1)Nc1cccc(Cl)c1 | MDA-MB-231 | MTT | 50 µM | 24 h | viability | 41.2% |
| C[C@H](N)C(=O)Nc1ccccc1/N=c1\cc(-c2ccc3c(c2)OCCO3)oc2c([N+](=O)[O-])cccc12 | MDA-MB-231 | CCK-8 | 1 µM | – | inhibition | -3.63% |
| COc1cc(C(=O)c2nc(-c3cccc4[nH]ccc34)cs2)cc(OC)c1OC | A-375 | MTS | – | 72 h | IC50 | 5.6 nM |
| O=C(Nc1ccccc1/N=c1\cc(-c2ccc3c(c2)OCO3)oc2ccccc12)N1CCOCC1 | MDA-MB-231 | CCK-8 | 1 µM | – | inhibition | -4.28% |
| COc1cc(C(=O)c2nc(-c3ccc4cc[nH]c4c3)c[nH]2)cc(OC)c1OC | A-375 | MTS | – | 72 h | IC50 | 19.9 nM |
| O=C(NN=Cc1ccc([N+](=O)[O-])s1)C1CC(=O)N(c2ccc(F)cc2F)C1 (stereo not drawn) | A-375 | MTT | 100 µM | 72 h | viability | 4.41% |
| Cc1nc(Nc2ncc(C(=O)Nc3c(C)cccc3Cl)s2)cc(N2CC[C@H](O)C2)n1 | L-82 | ATP luminescence | – | 72 h | IC50 | > 10000 nM |
| COc1cc(C(=O)c2nc(-c3cccc4[nH]nnc34)c[nH]2)cc(OC)c1OC | A-375 | MTS | – | 72 h | IC50 | 63.2 nM |
| COc1ccc2/c(=N/c3ccccc3NC(=O)[C@@H](N)C(C)(C)C)cc(-c3ccc4c(c3)OCCO4)oc2c1 | MDA-MB-231 | CCK-8 | 1 µM | – | inhibition | 6.88% |
| COc1cccc2c1C(=O)c1c(O)c3c(c(O)c1C2=O)C[C@@](O)(C(=O)CO)C[C@@H]3O[C@H]1C[C@H](N)[C@H](O)[C@H](C)O1 | HS27 | CCK-8 | – | 72 h | IC50 | 109 nM |
| CNC(=O)c1cc(Oc2ccc(NC(=O)Nc3ccc(Cl)c(C(F)(F)F)c3)cc2)ccn1 | MDA-MB-231 | MTT | 3.125 µM | 24 h | viability | 70.2% |
| NCCCC(=O)Nc1ccccc1/N=c1\cc(-c2ccc3c(c2)OCO3)oc2ccccc12 | MDA-MB-231 | CCK-8 | 1 µM | – | inhibition | 8.02% |
| CN(C)c1cccc(Nc2nc(-c3ccncc3)nc3c2CNCC3)c1 | A-375 | MTT | – | – | IC50 | 88800 nM |
| NCCCCC(=O)Nc1ccccc1/N=c1\cc(-c2ccc3c(c2)OCO3)oc2ccccc12 | MDA-MB-231 | CCK-8 | 1 µM | – | inhibition | -5.88% |
| COc1cccc2c1C(=O)c1c(O)c3c(c(O)c1C2=O)C[C@@](O)(C(=O)CO)C[C@@H]3O[C@H]1C[C@H](N)[C@H](O)[C@H](C)O1 | MRC5 | MTT | – | 75 h | IC50 | 2700 nM |
| O=C(Nc1ccc(Cl)cc1)Nc1ccc(Oc2nc3ccccc3n3cnnc23)cc1 | MDA-MB-231 | MTT | 50 µM | 24 h | viability | 56.4% |
| NCCC(=O)Nc1ccccc1/N=c1\cc(-c2ccc3nc(N)oc3c2)oc2cc(O)ccc12 | MDA-MB-231 | CCK-8 | 1 µM | – | inhibition | 22% |
| COc1cc(C(=O)c2nc(-c3cccc4[nH]ccc34)c[nH]2)cc2c1OCO2 | A-375 | MTS | – | 72 h | IC50 | 5.1 nM |
| O=C(Nc1ccccc1)Nc1ccc(Oc2nc3ccccc3n3cnnc23)cc1 | MDA-MB-231 | MTT | 100 µM | 24 h | viability | 41.6% |
| COc1cc(C(=O)c2nc(-c3ccnc4[nH]ccc34)c[nH]2)cc(OC)c1OC | A-375 | MTS | – | 72 h | IC50 | 28.5 nM |
| COc1cccc(NC(=O)Nc2ccc(Oc3nc4ccccc4n4cnnc34)cc2)c1 | MDA-MB-231 | MTT | 50 µM | 24 h | viability | 32.4% |
| N[C@@H](CO)C(=O)Nc1ccccc1/N=c1\cc(-c2ccc3c(c2)OCO3)oc2ccccc12 | MDA-MB-231 | CCK-8 | 1 µM | – | inhibition | 11.7% |
